Measured values as given in ChEMBL document CHEMBL2331548, “Identification of N-acyl 4-(3-pyridonyl)phenylalanine derivatives and their orally active prodrug esters as dual acting α4β1 and α4β7 receptor antagonists” (Bioorg Med Chem Lett, 2013).
Values after ≈ are worked out from the molar mass of the structure shown.

Assays:
[1] = target: Integrin alpha-4/beta-7 (Homo sapiens) (UniProt P13612+P26010); experiment: Inhibition of human MAdCAM1 binding to integrin alpha4beta7 receptor in human RPMI 8866 cells labeled with Calcein AM relative to RO0270608; assay type: cell-based
How it was run: (§1)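 Serially diluted compound tested for blocking adhesion of Calcein AM-labelled cells to recombinant human counter-ligand: RAMOS cells on VCAM-1 (α4β1) and RPMI 8866 cells on MAdCAM-1 (α4β7). Cells activated beforehand in Mn2+-containing binding buffer for maximal activation. IC50 taken from fluorescence; RO0270608 run on every plate, and relative potency expressed as fold versus this control because cell activity drifted with passage.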

Integrin alpha-4/beta-1 [2] = target: T1, Integrin alpha-4/beta-1 (Homo sapiens, UniProt P05556+P13612); experiment: Inhibition of human VCAM1 binding to integrin alpha4beta1 receptor in human Ramos cells labeled with Calcein AM relative to RO0270608; assay type: cell-based; how it was run: as §1
T1 sequence (P05556 whole entry, one chain of several): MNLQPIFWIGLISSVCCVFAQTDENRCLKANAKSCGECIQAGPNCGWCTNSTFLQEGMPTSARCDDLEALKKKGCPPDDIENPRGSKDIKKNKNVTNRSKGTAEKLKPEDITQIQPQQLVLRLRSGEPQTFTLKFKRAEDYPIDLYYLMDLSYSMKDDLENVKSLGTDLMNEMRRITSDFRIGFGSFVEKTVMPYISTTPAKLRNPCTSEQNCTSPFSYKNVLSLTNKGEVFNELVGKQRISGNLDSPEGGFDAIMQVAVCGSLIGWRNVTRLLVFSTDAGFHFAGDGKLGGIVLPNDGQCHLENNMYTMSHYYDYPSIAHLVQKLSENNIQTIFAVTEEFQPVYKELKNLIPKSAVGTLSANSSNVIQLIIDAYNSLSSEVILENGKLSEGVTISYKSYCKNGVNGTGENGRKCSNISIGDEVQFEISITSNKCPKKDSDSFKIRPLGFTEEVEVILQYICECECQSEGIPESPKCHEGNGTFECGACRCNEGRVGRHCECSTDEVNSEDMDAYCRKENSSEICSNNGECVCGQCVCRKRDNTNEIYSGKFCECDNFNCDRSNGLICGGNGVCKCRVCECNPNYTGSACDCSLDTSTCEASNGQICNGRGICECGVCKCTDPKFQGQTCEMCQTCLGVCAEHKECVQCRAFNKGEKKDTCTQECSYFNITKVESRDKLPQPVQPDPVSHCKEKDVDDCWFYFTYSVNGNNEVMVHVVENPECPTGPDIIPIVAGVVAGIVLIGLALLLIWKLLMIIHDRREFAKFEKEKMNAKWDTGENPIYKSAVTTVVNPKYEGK

Integrin alpha-4/beta-7 = target: T2, Integrin alpha-4/beta-7 (Homo sapiens, UniProt P13612+P26010); experiment: Inhibition of human MAdCAM1 binding to integrin alpha4beta7 receptor in human RPMI 8866 cells labeled with Calcein AM; assay type: cell-based; how it was run: as §1
T2 sequence (P13612 whole entry): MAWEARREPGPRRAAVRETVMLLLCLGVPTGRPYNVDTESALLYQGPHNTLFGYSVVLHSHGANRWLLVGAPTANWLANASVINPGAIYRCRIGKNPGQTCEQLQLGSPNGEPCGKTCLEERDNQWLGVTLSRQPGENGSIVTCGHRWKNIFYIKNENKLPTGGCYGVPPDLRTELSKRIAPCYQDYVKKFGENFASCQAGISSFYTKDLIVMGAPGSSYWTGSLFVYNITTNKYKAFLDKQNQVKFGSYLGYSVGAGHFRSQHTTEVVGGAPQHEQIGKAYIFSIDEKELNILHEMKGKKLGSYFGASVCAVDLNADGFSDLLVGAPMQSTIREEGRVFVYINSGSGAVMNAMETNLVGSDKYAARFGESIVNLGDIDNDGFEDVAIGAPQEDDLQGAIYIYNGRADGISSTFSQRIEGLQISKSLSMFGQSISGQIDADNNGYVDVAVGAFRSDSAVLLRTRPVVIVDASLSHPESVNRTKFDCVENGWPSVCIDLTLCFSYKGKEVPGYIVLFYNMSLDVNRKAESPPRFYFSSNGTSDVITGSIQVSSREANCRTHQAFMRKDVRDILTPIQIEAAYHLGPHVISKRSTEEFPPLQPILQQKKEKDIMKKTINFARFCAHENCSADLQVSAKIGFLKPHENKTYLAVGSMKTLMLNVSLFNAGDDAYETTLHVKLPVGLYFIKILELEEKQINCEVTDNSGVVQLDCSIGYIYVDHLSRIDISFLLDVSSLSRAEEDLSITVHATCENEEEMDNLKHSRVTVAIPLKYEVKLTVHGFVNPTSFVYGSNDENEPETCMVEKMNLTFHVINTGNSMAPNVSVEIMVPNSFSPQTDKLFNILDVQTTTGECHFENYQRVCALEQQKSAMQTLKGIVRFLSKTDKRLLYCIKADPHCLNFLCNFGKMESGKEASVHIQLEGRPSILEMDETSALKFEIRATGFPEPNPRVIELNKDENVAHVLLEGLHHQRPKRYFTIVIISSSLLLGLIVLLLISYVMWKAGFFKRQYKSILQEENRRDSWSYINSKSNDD
T2 sequence (P26010 whole entry): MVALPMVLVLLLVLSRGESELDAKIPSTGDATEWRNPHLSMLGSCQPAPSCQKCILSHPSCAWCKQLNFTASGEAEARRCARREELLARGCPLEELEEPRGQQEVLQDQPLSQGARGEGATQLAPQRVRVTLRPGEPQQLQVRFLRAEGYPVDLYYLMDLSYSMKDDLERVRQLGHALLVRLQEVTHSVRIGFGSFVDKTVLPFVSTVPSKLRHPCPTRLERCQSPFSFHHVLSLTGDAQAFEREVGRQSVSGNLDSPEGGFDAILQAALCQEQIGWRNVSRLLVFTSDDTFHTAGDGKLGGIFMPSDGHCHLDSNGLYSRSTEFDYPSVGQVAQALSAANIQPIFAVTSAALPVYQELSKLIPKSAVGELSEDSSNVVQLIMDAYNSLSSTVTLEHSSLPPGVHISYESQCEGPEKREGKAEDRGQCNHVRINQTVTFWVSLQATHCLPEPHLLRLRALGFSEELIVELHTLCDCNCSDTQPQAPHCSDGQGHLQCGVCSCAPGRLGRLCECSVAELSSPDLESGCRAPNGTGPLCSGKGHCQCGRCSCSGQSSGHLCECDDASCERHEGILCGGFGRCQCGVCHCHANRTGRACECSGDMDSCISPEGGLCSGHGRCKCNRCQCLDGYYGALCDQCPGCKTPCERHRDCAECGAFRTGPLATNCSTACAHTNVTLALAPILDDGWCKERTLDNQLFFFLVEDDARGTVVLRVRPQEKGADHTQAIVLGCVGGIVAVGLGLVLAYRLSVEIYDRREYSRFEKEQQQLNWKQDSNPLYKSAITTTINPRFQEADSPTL

Integrin alpha-4/beta-1 [3] = target: T1, Integrin alpha-4/beta-1; experiment: Inhibition of human VCAM1 binding to integrin alpha4beta1 receptor in human Ramos cells labeled with Calcein AM; assay type: cell-based; how it was run: as §1
[4] = Stability in simulated intestinal fluid at pH 7.5 assessed as half life; assay type: physicochemical; settings: for Stability: simulated gi fluid
[5] = Solubility in simulated gastric fluid at pH 2.0; assay type: physicochemical
[6] = Apparent permeability across human Caco2 cells; assay type: ADME, cell-based; settings: Caco-2
[7] = Stability in plasma (unknown origin) assessed as unchanged prodrug level; assay type: ADME, cell-free
[8] = Oral bioavailability in rat; assay type: ADME, organism-based; settings: in vivo
[9] = Solubility in simulated intestinal fluid at pH 7.5; assay type: physicochemical
hERG (KCNH2) = hERG (KCNH2) (Homo sapiens, UniProt Q12809); experiment: Inhibition of human ERG
Sequence of hERG (KCNH2) (Q12809 whole entry): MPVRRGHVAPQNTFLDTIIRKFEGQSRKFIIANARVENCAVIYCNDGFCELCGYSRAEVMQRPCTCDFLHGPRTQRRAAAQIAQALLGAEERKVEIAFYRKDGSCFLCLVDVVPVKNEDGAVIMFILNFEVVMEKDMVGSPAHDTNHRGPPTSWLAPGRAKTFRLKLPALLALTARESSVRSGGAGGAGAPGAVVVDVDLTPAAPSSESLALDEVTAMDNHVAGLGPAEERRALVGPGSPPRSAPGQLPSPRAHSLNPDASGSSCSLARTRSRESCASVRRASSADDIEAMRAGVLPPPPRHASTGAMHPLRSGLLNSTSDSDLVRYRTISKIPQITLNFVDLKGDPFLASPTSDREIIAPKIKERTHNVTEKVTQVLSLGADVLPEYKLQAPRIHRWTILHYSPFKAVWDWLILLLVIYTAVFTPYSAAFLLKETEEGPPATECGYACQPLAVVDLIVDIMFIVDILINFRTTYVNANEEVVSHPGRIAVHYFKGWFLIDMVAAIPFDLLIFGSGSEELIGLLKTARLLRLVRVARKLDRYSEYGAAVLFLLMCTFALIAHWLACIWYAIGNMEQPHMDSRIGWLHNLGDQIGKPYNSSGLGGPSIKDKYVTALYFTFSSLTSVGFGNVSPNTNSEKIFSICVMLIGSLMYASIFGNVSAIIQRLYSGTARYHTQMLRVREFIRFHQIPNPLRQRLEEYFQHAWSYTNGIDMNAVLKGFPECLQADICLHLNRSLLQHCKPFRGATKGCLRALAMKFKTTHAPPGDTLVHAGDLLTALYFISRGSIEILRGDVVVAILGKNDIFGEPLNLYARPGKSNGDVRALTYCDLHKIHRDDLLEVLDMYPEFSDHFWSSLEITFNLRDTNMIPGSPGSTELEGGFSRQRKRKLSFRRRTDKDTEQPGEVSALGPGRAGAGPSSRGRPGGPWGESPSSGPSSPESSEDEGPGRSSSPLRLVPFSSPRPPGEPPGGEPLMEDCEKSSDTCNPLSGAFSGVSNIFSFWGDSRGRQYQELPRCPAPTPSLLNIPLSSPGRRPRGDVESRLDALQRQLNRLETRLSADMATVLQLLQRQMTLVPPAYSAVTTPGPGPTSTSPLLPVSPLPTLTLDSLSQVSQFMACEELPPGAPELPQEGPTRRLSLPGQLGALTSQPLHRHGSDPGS

[10] = simulated gi fluid, BLD = below limit of detection
[11] = simulated gastric fluid, read-out: solubility

Row | Compound | Ratio IC50 [1] | Ratio IC50 (Integrin alpha-4/beta-1 [2]) | IC50 (Integrin alpha-4/beta-7) | IC50 (Integrin alpha-4/beta-1 [3]) | Papp [6] | other results
1 | CCc1cccc(C)c1C(=O)N[C@@H](Cc1ccc(-c2c(C(F)(F)F)cc(C)n(C)c2=O)cc1)C(=O)O | 0.7 | 0.41 | 767 nM | 225 nM |  | 
2 | Cc1cccc(Cl)c1C(=O)N[C@@H](Cc1ccc(-c2c(C)ccn(C)c2=O)cc1)C(=O)O | 0.68 | 0.23 | 363 nM | 226 nM |  | 
3 | COCCOC(=O)[C@H](Cc1ccc(-c2c(C(F)(F)F)cc(C)n(C)c2=O)cc1)NC(=O)c1c(Cl)cccc1Cl |  |  |  |  | 49.9 ×10⁻⁶ cm/s | Stability [4]: Stable; solubility [5, 10]: BLD
4 | Cc1cccc(C(C)C)c1C(=O)N[C@@H](Cc1ccc(-c2c(C(F)(F)F)cc(C)n(C)c2=O)cc1)C(=O)O | 0.23 | 0.36 | 1290 nM | 366 nM |  | 
5 | COc1ccc(Br)c(C(=O)N[C@@H](Cc2ccc(-c3cccn(C)c3=O)cc2)C(=O)O)c1 |  |  |  | 419 nM |  | 
6 | Cc1cc(C(F)(F)F)c(-c2ccc(C[C@H](NC(=O)c3c(Cl)cccc3Cl)C(=O)OCC(O)CO)cc2)c(=O)n1C (some centres undefined) |  |  |  |  | 1.8 ×10⁻⁶ cm/s | Stability [7]: Stable; bioavailability [8]: 6%; Stability [4]: Stable; solubility [5, 11]: 190 µg/mL (≈ 316 µM); solubility [9]: 140 µg/mL (≈ 233 µM)
7 | Cc1cccc(Cl)c1C(=O)N[C@@H](Cc1ccc(-c2cccn(C)c2=O)cc1)C(=O)O | 0.46 | 0.03 | 687 nM | 582 nM |  | 
8 | Cc1cc(C(F)(F)F)c(-c2ccc(C[C@H](NC(=O)c3c(Cl)cccc3Cl)C(=O)OCC(=O)N(C)C)cc2)c(=O)n1C |  |  |  |  | 6.3 ×10⁻⁶ cm/s | Stability [4]: Stable; solubility [5, 11]: 0.8 µg/mL (≈ 1.31 µM); solubility [9]: 0.7 µg/mL (≈ 1.14 µM)
9 | Cc1cc(C(F)(F)F)c(-c2ccc(C[C@H](NC(=O)c3c(Cl)cccc3Cl)C(=O)O)cc2)c(=O)n1CC1CC1 | 0.34 | 0.03 | 1230 nM | 463 nM |  | 
10 | CCCOC(=O)[C@H](Cc1ccc(-c2c(C(F)(F)F)cc(C)n(C)c2=O)cc1)NC(=O)c1c(Cl)cccc1Cl |  |  |  |  | 52.6 ×10⁻⁶ cm/s | Stability [4]: Stable; solubility [5, 10]: BLD
11 | CCn1c(C)cc(C(F)(F)F)c(-c2ccc(C[C@H](NC(=O)c3c(Cl)cccc3Cl)C(=O)O)cc2)c1=O | 1.9 | 0.4 | 61 nM | 112 nM |  | 
12 | CCN(CC)CCOC(=O)[C@H](Cc1ccc(-c2c(C(F)(F)F)cc(C)n(C)c2=O)cc1)NC(=O)c1c(Cl)cccc1Cl |  |  |  |  | 9.6 ×10⁻⁶ cm/s | bioavailability [8]: 12%; IC20 (hERG (KCNH2)): 11700 nM; half-life ([4]; simulated intestinal fluid): 30 min; solubility [5, 11]: > 5000 µg/mL
13 | Cc1cc(C(F)(F)F)c(-c2ccc(C[C@H](NC(=O)c3c(Cl)cccc3Cl)C(=O)O)cc2)c(=O)n1Cc1ccccc1 | 0.96 | 0.12 | 600 nM | 560 nM |  | 
14 | Cc1cc(C(F)(F)F)c(-c2ccc(C[C@H](NC(=O)c3c(Cl)cccc3Cl)C(=O)O)cc2)c(=O)[nH]1 | 0.65 | 0.08 | 810 nM | 820 nM |  | 
15 | Cc1cccc(Cl)c1C(=O)N[C@@H](Cc1ccc(-c2c(C(F)(F)F)cc(C)n(C)c2=O)cc1)C(=O)O | 3.5 | 0.47 | 154 nM | 48 nM |  | 
16 | Cc1cc(C(F)(F)F)c(-c2ccc(C[C@H](NC(=O)c3c(Cl)cccc3Cl)C(=O)OCC3CCOC3)cc2)c(=O)n1C (some centres undefined) |  |  |  |  | 76.4 ×10⁻⁶ cm/s | Stability [4]: Stable; solubility [5, 11]: 0.03 µg/mL (≈ 0.0491 µM); solubility [9]: 0.03 µg/mL (≈ 0.0491 µM)
17 | Cc1cccc(Cl)c1C(=O)N[C@@H](Cc1ccc(NC(=O)c2c(Cl)cccc2Cl)cc1)C(=O)O |  |  | 43 nM | 10 nM |  | 
18 | CC(=O)OC(C)OC(=O)[C@H](Cc1ccc(-c2c(C(F)(F)F)cc(C)n(C)c2=O)cc1)NC(=O)c1c(Cl)cccc1Cl (some centres undefined) |  |  |  |  | 27.5 ×10⁻⁶ cm/s | bioavailability [8]: 17%; Stability [4]: Stable; solubility [9]: 4 µg/mL (≈ 6.52 µM)
19 | Cc1ccn(C)c(=O)c1-c1ccc(C[C@H](NC(=O)c2c(Cl)cccc2Cl)C(=O)O)cc1 | 1.6 | 0.37 | 179 nM | 90 nM |  | 
20 | COCCC1(C(=O)N[C@@H](Cc2ccc(-c3c(C(F)(F)F)cc(C)n(C)c3=O)cc2)C(=O)O)CCCC1 | 0.54 | 0.75 | 671 nM | 140 nM |  | 
21 | Cc1cc(C(F)(F)F)c(-c2ccc(C[C@H](NC(=O)c3c(Cl)cccc3Cl)C(=O)OCC(C)C)cc2)c(=O)n1C |  |  |  |  | 32.5 ×10⁻⁶ cm/s | Stability [4]: Stable; solubility [5, 10]: BLD
22 | COCCCOC(=O)[C@H](Cc1ccc(-c2c(C(F)(F)F)cc(C)n(C)c2=O)cc1)NC(=O)c1c(Cl)cccc1Cl |  |  |  |  | 22.8 ×10⁻⁶ cm/s | bioavailability [8]: 2%
23 | Cc1cc(C(F)(F)F)n(C)c(=O)c1-c1ccc(C[C@H](NC(=O)c2c(Cl)cccc2Cl)C(=O)O)cc1 | 2.2 | 0.11 | 126 nM | 269 nM |  | 
24 | Cc1cccc(Cl)c1C(=O)N[C@@H](Cc1ccc(-c2c(C)cc(C(F)(F)F)n(C)c2=O)cc1)C(=O)O | 2.6 | 0.06 | 160 nM | 267 nM |  | 
